This note sets out measurements from ChEMBL document CHEMBL1129338, “Inhibitors of acyl-CoA:cholesterol O-acyltransferase. synthesis and pharmacological activity of (+/-)-2-dodecyl-alpha-phenyl-N-(2,4,6-trimethoxyphenyl)-2H-tetrazole-5- acetamide and structurally related tetrazole amide derivatives” (J Med Chem, 1996).

Assay [1] deals with T1, Sterol O-acyltransferase 1 (Rattus norvegicus, UniProt O70536).
T1 sequence (O70536 whole entry): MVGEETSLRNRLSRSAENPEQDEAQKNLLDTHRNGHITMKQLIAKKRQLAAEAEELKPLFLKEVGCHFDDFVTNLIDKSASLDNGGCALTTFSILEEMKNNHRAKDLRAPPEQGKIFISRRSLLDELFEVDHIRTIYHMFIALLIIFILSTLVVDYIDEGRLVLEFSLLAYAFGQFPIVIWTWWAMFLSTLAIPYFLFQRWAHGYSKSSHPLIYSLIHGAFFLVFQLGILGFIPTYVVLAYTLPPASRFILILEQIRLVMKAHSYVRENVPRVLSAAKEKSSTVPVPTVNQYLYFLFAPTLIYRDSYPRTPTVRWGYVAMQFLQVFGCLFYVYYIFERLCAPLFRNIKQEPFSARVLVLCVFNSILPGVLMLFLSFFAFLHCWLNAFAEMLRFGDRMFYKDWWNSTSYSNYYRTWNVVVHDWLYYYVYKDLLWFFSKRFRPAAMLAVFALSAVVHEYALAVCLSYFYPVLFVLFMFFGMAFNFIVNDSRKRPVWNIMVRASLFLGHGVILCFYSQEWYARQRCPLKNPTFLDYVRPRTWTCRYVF
The assay can be described thus: In vitro inhibitory activity against acyl coenzyme A:cholesterol acyltransferase 1 of liver microsomes isolated from cholesterol-fed rats. An outline of the steps: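 ACAT inhibition was measured in hepatic microsomes isolated from cholesterol-fed rats. Each determination was run in triplicate, and IC50 was reported.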

Assay [2] addresses T2, Sterol O-acyltransferase 1 (Mus musculus) (UniProt Q61263).
T2 sequence (whole entry): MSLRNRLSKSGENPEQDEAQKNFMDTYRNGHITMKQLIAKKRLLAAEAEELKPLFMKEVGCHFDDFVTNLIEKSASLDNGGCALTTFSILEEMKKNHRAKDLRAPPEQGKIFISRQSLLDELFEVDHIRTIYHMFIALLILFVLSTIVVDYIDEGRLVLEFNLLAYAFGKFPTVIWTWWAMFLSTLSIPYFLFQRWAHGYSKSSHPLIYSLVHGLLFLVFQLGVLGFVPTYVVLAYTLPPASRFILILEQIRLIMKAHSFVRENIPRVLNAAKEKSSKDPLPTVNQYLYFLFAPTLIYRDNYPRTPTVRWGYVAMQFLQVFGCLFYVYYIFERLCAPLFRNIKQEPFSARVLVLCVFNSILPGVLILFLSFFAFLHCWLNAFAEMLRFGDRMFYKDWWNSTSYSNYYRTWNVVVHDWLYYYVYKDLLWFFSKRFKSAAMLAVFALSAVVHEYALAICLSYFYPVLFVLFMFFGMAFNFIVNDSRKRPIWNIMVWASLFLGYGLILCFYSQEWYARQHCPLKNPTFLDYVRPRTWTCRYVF
The assay can be described thus: In vitro inhibitory activity against acyl coenzyme A:cholesterol acyltransferase 1 in cell culture assay using murine IC-21 macrophages at 0.1 uM. The essentials:
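IC-21 mouse macrophages were preincubated 16 h in serum-free DMEM with 20 µM albumin and phosphatidylserine/cholesterol vesicles. The vesicles were sonicated in 150 mM NaCl, 5 mM MOPS, 1 mM EDTA, pH 7.4, and filter-sterilized. Medium was then replaced with serum-free DMEM containing the compound in DMSO at 0.1 µM. Percent inhibition was read, with cell protein measured by the Lowry method.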

The test system of assay [3] is Rattus norvegicus. The assay can be described thus: Percent change in High Density Lipoproteins (HDL) in Chronic Cholesterol -Fed rat model at a dose 30 mg/kg. The assay is classed as functional. An outline of the steps: (§1)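 Rats ate a high-fat, high-cholesterol diet for 14 days. During the second week they received the test compound daily by gavage at 30 mg/kg, in a carboxymethylcellulose/Tween-20 aqueous vehicle. Plasma lipids (total cholesterol, HDL-C, non-HDL-C) were read as percent change.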

Assay [4] deals with Rattus norvegicus. Briefly: Percent change in non High Density Lipoproteins (HDL) in Chronic Cholesterol -Fed rat model at a dose 30 mg/kg.
Assay [5] deals with Rattus norvegicus. The assay can be described thus: % change in total cholesterol in Chronic Cholesterol-Fed rat model at dose 30 mg/kg. The assay is classed as functional. The essentials: as §1
The subject of assay [6] is Rattus norvegicus. The assay can be described thus: Percent change in total cholesterol (TC) in cholic acid (0.5%)-, cholesterol (1.5%) -, and peanut oil (5.5%)- fed rats at a dose 30 mg/kg. The assay is classed as functional.
For assay [7], the system named is Rattus norvegicus. The assay can be described thus: In vitro percent decrease in cholesterol activity at 30 mg/kg in acute rat screen. The assay is classed as functional. Particulars: in the assay text read “In vivo” for “In vitro”. An outline of the steps:
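Rats received a single gavage dose of 30 mg/kg, suspended in carboxymethylcellulose/Tween-20 in water, followed by one high-fat, high-cholesterol meal. The read-out was inhibition of the overnight rise in plasma total cholesterol, as percent change.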

pIC50: −log10 of the molar value.

In turn, `CCCCCCCCCCCCn1nnc(CCC(=O)Nc2c(OC)cc(OC)cc2OC)n1` showed a pIC50 in assay [1] of 6.32. The same molecule came in with an inhibition in assay [2] of 9%.
For `CCCCCCCCCCCCn1nnc(CC(=O)Nc2c(C(C)C)cccc2C(C)C)n1`, the Change is 82% in assay [3], under 63% in assay [4], under 42% in assay [5] and under 64% in assay [6]. Moreover, the negative logarithm of the IC50 (pIC50) in assay [1] is 8.30. This molecule registered an inhibition in assay [2] of 91%.
`CCCCCCCCCCCCn1nnc(C(C(=O)Nc2c(OC)cc(OC)cc2OC)C2CCCCC2)n1` (stereo not drawn) gave a pIC50 in assay [1] of 7.55. The inhibition in assay [2] is 8%. In assay [6], the Change is on record as under 61%.
Take `CCCCCCCCCCCCn1nnc(C(C(=O)Nc2c(OC)cc(OC)cc2OC)c2ccc(F)cc2)n1` (stereo not drawn): the Change is on record as 12% in assay [3], under 53% in assay [4] and under 68% in assay [6]. In assay [1], the negative logarithm of the IC50 (pIC50) was 7.44. The molecule further displayed an inhibition in assay [2] of 46%.
The molecule `CCCCCCCCCCCCn1nnc(C(C(=O)Nc2c(C(C)C)cccc2C(C)C)c2ccccn2)n1` (stereo not drawn) showed a negative logarithm of the IC50 (pIC50) in assay [1] of 7.59. The inhibition in assay [2] turned out to be 24%. The Change in assay [6] was under 64%.
With `CCCCCCCCCCCCc1nnn(CC(=O)Nc2c(OC)cc(OC)cc2OC)n1`, the Change in assay [3] was 3%; in assay [4], under 46%; in assay [5] it was under 44%; in assay [6], under 69%. For the same molecule, in assay [7], the Decrease was determined as 69%. For the same molecule, in assay [1], the pIC50 is 7.25. Moreover, the inhibition in assay [2] is 61%.
As for `CCCCCCCCCCCCn1nnc(C(C(=O)Nc2c(C)nn(C)c2C)c2ccccc2)n1` (stereo not drawn), the Change in assay [3] was 28%; in assay [6] it was under 62%. For the same molecule, the Decrease in assay [7] stood at 66%. The same molecule had a pIC50 in assay [1] of 7.89. In assay [2], this molecule registered an inhibition of 66%.
In the case of `CCCCCCCCCCCCn1nnc(CC(=O)Nc2c(OC)cc(OC)cc2OC)n1`, in assay [1], the pIC50 is 7.62. The molecule further came in with an inhibition in assay [2] of 66%. In addition, the Change in assay [6] was under 60%.
As for `CCCCCCCCCCCCn1nnc(C2(C(=O)Nc3c(OC)cc(OC)cc3OC)CCCC2)n1`, in assay [1], the pIC50 is 7.20. The molecule also yielded an inhibition in assay [2] of 16%. Moreover, the Change in assay [6] is given as under 56%.
`CCCCCCCCCCCCn1nnc(C(C(=O)NC(C)(C)C)c2ccccc2)n1` (stereo not drawn) had a negative logarithm of the IC50 (pIC50) in assay [1] of 5.48. This molecule returned an inhibition in assay [2] of 1%. For the same molecule, the Change in assay [6] was found to be 1%.
In turn, `CCCCCCCCCCCCn1nnc(C(C(=O)Nc2ccccn2)c2ccccc2)n1` (stereo not drawn) showed a pIC50 in assay [1] of 6.32. In assay [2], this molecule displayed an inhibition of 8%. Also, the Change in assay [6] is 22%.
`CCCCCCCCCCCCn1nnc(C(C(=O)Nc2ccc(F)cc2F)c2ccccc2)n1` (stereo not drawn) gave a pIC50 in assay [1] of 7.51. Further, the inhibition in assay [2] was found to be 1%. For the same molecule, the Change in assay [6] is listed as under 70%.
In the case of `CCCCCCCCCCCCn1nnc(C(C(=O)Nc2c(C(C)C)cccc2C(C)C)c2nnn[nH]2)n1` (stereo not drawn), in assay [1], the pIC50 is under 5.30. This molecule registered an inhibition in assay [2] of 8%. Moreover, the Change in assay [6] is under 37%.
`CCCCCCCCCCCCn1nnc(C(=O)Nc2c(C(C)C)cccc2C(C)C)n1` had a negative-log IC50 (pIC50) in assay [1] of 5.98. The same molecule yielded an inhibition in assay [2] of 33%. For the same molecule, in assay [6], the Change is given as 23%.
On the same counts, the results for `CCCCCCCCCCCCn1nnc(C(C(=O)Nc2ncccc2C)c2ccccc2)n1` (stereo not drawn) are 7.07, 4% and under 52%.
For `CCCCCCCCCCCCn1nnc(C(C#N)C(=O)Nc2c(OC)cc(OC)cc2OC)n1` (stereo not drawn) the same measures were 4.87, 7% and under 27%.
In assay [1], `CCCCCCCCCCCCn1nnc(C(C(=O)Nc2c(OC)cc(OC)cc2OC)c2ccc(N(C)C)cc2)n1` (stereo not drawn) showed a pIC50 of 6.18. In assay [2], the inhibition is 0%. The Change in assay [6] is given as under 62%.
For the molecule `CCCCCCCCCCCCn1nnc(C(C(=O)Nc2c(OC)cc(OC)cc2OC)c2ccccn2)n1` (stereo not drawn), in assay [1], the negative logarithm of the IC50 (pIC50) is 7.23. In assay [2], this molecule showed an inhibition of 23%. For the same molecule, in assay [6], the Change is reported as under 60%.
Turning to `CCCCCCCCCCCCn1nnc(C(C(=O)Nc2c(OC)ncnc2OC)c2ccccc2)n1` (stereo not drawn), the Decrease in assay [7] came to 66%. In addition, in assay [1], the pIC50 is 7.89. In addition, the inhibition in assay [2] worked out at 39%. The Change in assay [6] was under 56%.
In assay [1], `CCCCCCCCCCCCn1nnc(C(F)C(=O)Nc2c(OC)cc(OC)cc2OC)n1` (stereo not drawn) had a pIC50 of 5.75.
Consider `CCCCCCCCCCCCc1nnn(CC(=O)Nc2c(C(C)C)cccc2C(C)C)n1`, for which the Change is 165% in assay [3], under 81% in assay [4], under 72% in assay [5] and under 68% in assay [6]. The Decrease in assay [7] was 68%. The pIC50 in assay [1] was 8.22. Further, in assay [2], the inhibition came out at 95%.
`CCCCCCCCCCCCn1nnc(CCC(=O)Nc2c(C(C)C)cccc2C(C)C)n1` showed a negative logarithm of the IC50 (pIC50) in assay [1] of 7.52. The molecule further registered an inhibition in assay [2] of 17%. Further, in assay [6], the Change is on record as under 47%.
With `CCCCCCCCCCCCn1nnc(C(C(=O)Nc2ccc3c(C)cc(C)nc3n2)c2ccccc2)n1` (stereo not drawn), in assay [1], the pIC50 is 5.81. The molecule further had an inhibition in assay [2] of 49%. In addition, the Change in assay [6] is on record as 8%.
On the same counts, the results for `CCCCCCCCCCCCn1nnc(C(C(=O)Nc2c(OC)cc(OC)cc2OC)c2ccc(-c3ccccc3)cc2)n1` (stereo not drawn) are 6.66, 10% and under 43%.
For the molecule `CCCCCCCCCCCCn1nnc(C(C(=O)NC2CC2)c2ccccc2)n1` (stereo not drawn), the pIC50 in assay [1] was 6.61. Besides, the inhibition in assay [2] amounted to 10%. Further, the Change in assay [6] is listed as under 62%.
`CCCCCCCCCCCCn1nnc(C(C(=O)Nc2ccccc2)c2ccccc2)n1` (stereo not drawn) showed a pIC50 in assay [1] of 6.32. The inhibition in assay [2] is 46%. The Change in assay [6] is reported as 38%.
In assay [1], `CCCCCCCCn1nnc(C(C(=O)Nc2c(OC)cc(OC)cc2OC)c2ccccc2)n1` (stereo not drawn) showed a pIC50 of 6.57. Further, the inhibition in assay [2] stood at 13%. Besides, the Change in assay [6] is recorded as under 39%.
For `CCCCCCCCCCCCn1nnc(C(C(=O)Nc2c(OC)cc(OC)cc2OC)c2ccc(OC)cc2)n1` (stereo not drawn) the same measures were 6.70, 61% and under 57%.
On to `CCCCCCCCCCCCCCCCn1nnc(C(C(=O)Nc2c(OC)cc(OC)cc2OC)c2ccccc2)n1` (stereo not drawn), for which the Change is listed as 16% in assay [3], -9% in assay [4] and under 47% in assay [6]. In assay [1], this molecule had a pIC50 of 7.28. In assay [2], this molecule registered an inhibition of 55%.
Take `CCCCCCCCCCCCn1nnc(C(C#N)C(=O)Nc2c(C(C)C)cccc2C(C)C)n1` (stereo not drawn): the pIC50 in assay [1] was under 5.30. The same molecule showed an inhibition in assay [2] of 7%. Further, the Change in assay [6] was under 75%.
Molecule `CCCCCCCCCCCCn1nnc(C(C)(C)C(=O)Nc2c(OC)cc(OC)cc2OC)n1` gave a pIC50 in assay [1] of 7.48. The molecule also registered an inhibition in assay [2] of 34%. Also, the Change in assay [6] was under 69%.
